According to ChEMBL document CHEMBL3044834, “Novel protoporphyrinogen oxidase inhibitors: 3H-pyrazolo[3,4-d][1,2,3]triazin-4-one derivatives” (J Agric Food Chem, 2008):

What was measured:
[1] = system: Brassica rapa subsp. oleifera; test: Herbicidal activity against Brassica rapa subsp. oleifera assessed as inhibition of fresh weed plant weight at 22.5 g/ha using pre-emergence treatment protocol; type: functional
[2] = system: Amaranthus retroflexus; test: Herbicidal activity against Amaranthus retroflexus assessed as inhibition of fresh weed plant weight at 187.5 g/ha using pre-emergence treatment protocol; type: functional
[3] = system: Amaranthus retroflexus; test: Herbicidal activity against Amaranthus retroflexus assessed as inhibition of fresh weed plant weight at 22.5 g/ha using pre-emergence treatment protocol; type: functional
[4] = system: Digitaria sanguinalis; test: Herbicidal activity against Digitaria sanguinalis (hairy crabgrass) assessed as inhibition of fresh weed plant weight at 22.5 g/ha using pre-emergence treatment protocol; type: functional
[5] = system: Echinochloa crus-galli; test: Herbicidal activity against Echinochloa crus-galli (barnyard grass) assessed as inhibition of fresh weed plant weight at 22.5 g/ha using pre-emergence treatment protocol; type: functional
Summary of the method: (§1)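 Test compounds made up as emulsions by dissolving in 100 µL N,N-dimethylformamide, then adding a little Tween 20 and water. For post-emergence, weed seedlings at one leaf and one stem were sprayed at the same rates as the pre-emergence test. Fresh weight was recorded 15 days after treatment and expressed as percent inhibition versus controls. All treatments were run in triplicate.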

[6] = system: Digitaria sanguinalis; test: Herbicidal activity against Digitaria sanguinalis (hairy crabgrass) assessed as inhibition of fresh weed plant weight at 45 g/ha using pre-emergence treatment protocol; type: functional
[7] = system: Brassica rapa subsp. oleifera; test: Herbicidal activity against Brassica rapa subsp. oleifera assessed as inhibition of fresh weed plant weight at 45 g/ha using pre-emergence treatment protocol; type: functional
[8] = system: Echinochloa crus-galli; test: Herbicidal activity against Echinochloa crus-galli (barnyard grass) assessed as inhibition of fresh weed plant weight at 93.75 g/ha using pre-emergence treatment protocol; type: functional
[9] = system: Amaranthus retroflexus; test: Herbicidal activity against Amaranthus retroflexus assessed as inhibition of fresh weed plant weight at 93.75 g/ha using pre-emergence treatment protocol; type: functional
[10] = system: Echinochloa crus-galli; test: Herbicidal activity against Echinochloa crus-galli (barnyard grass) assessed as inhibition of fresh weed plant weight at 187.5 g/ha using pre-emergence treatment protocol; type: functional; summary of the method: as §1
[11] = system: Amaranthus retroflexus; test: Herbicidal activity against Amaranthus retroflexus assessed as inhibition of fresh weed plant weight at 45 g/ha using pre-emergence treatment protocol; type: functional
[12] = molecular target: T1, Protoporphyrinogen IX oxidase (Zea mays, UniProt Q9M629); test: Inhibition of protoporphyrinogen oxidase in Zea mays (maize) seedlings leaves etioplasts using protoporphyrinogen IX incubated for 30 min by fluorescence spectroscopy
T1 sequence (Q9M629 whole entry): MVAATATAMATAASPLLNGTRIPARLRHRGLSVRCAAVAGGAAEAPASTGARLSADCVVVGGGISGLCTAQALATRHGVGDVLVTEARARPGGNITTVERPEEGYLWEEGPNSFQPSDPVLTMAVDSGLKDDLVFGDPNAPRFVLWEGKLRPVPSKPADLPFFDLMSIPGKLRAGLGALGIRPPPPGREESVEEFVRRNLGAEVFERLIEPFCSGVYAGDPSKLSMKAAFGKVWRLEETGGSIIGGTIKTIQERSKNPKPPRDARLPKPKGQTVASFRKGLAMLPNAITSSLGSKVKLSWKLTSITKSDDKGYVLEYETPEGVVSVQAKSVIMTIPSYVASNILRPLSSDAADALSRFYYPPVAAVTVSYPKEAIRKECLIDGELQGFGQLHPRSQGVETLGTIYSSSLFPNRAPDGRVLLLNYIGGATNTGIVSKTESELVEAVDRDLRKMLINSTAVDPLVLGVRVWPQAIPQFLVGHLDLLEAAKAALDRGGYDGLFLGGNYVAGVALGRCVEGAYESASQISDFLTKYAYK

[13] = system: Echinochloa crus-galli; test: Herbicidal activity against Echinochloa crus-galli (barnyard grass) assessed as inhibition of fresh weed plant weight at 45 g/ha using pre-emergence treatment protocol; type: functional
[14] = system: Digitaria sanguinalis; test: Herbicidal activity against Digitaria sanguinalis (hairy crabgrass) assessed as inhibition of fresh weed plant weight at 93.75 g/ha using pre-emergence treatment protocol; type: functional
[15] = system: Brassica rapa subsp. oleifera; test: Herbicidal activity against Brassica rapa subsp. oleifera assessed as inhibition of fresh weed plant weight at 187.5 g/ha using pre-emergence treatment protocol; type: functional
[16] = system: Digitaria sanguinalis; test: Herbicidal activity against Digitaria sanguinalis (hairy crabgrass) assessed as inhibition of fresh weed plant weight at 187.5 g/ha using pre-emergence treatment protocol; type: functional
[17] = system: Brassica rapa subsp. oleifera; test: Herbicidal activity against Brassica rapa subsp. oleifera assessed as inhibition of fresh weed plant weight at 93.75 g/ha using pre-emergence treatment protocol; type: functional

Structure (SMILES): C#CCN1C(=O)COc2cc(F)c(N3C(=O)C4=C(CCCC4)C3=O)cc21 [FLUMIOXAZIN]
- inhibition at 22.5 g/ha [1]: 92.6%
- inhibition at 187.5 g/ha [2]: 100%
- inhibition at 22.5 g/ha [3]: 100%
- inhibition at 22.5 g/ha [4]: 85.4%
- inhibition at 22.5 g/ha [5]: 40.9%
- inhibition at 45 g/ha [6]: 100%
- inhibition at 45 g/ha [7]: 100%
- inhibition at 93.75 g/ha [8]: 100%
- inhibition at 93.75 g/ha [9]: 100%
- inhibition at 187.5 g/ha [10]: 100%
- inhibition at 45 g/ha [11]: 100%
- IC50 [12]: 3.24 nM
- inhibition at 45 g/ha [13]: 71.4%
- inhibition at 93.75 g/ha [14]: 100%
- inhibition at 187.5 g/ha [15]: 100%
- inhibition at 187.5 g/ha [16]: 100%
- inhibition at 93.75 g/ha [17]: 100%
